From ChEMBL document CHEMBL1132160, “Structure-antiviral activity relationship in the series of pyrimidine and purine N-[2-(2-phosphonomethoxy)ethyl] nucleotide analogues. 1. Derivatives substituted at the carbon atoms of the base” (J Med Chem, 1999)
Converted amounts (≈) assume the structure as drawn.

Assays:
[1] = Inhibitory activity against murine sarcoma virus induced transformation of murine C3H/3T3 embryo fibroblasts; format: functional, Mus musculus
Outline: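 Murine C3H/3T3 embryo fibroblasts were seeded at 5 × 10⁵ cells/mL. After 24 h they were infected with 80 focus-forming units of MSV for 90–120 min at 37 °C. The medium was then replaced with fresh medium containing various compound concentrations, and transformation was examined microscopically after 6 days.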

[2] = tested on: Human alphaherpesvirus 2; experiment: Inhibitory activity against herpes simplex virus type 2 (HSV-2) Lyons strain; format: functional, organism-based
Outline: (§1)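 Confluent E6SM cell cultures were inoculated with 100 CCID50 of virus and allowed 1 h for adsorption. Residual virus was then removed, and the cells were incubated with test compound at 400, 200, 100, ... μg/mL. Viral cytopathicity was scored once it reached completion in untreated infected controls.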

[3] = tested on: Human immunodeficiency virus 2; experiment: Inhibitory activity against human immunodeficiency virus type 2 (HIV-2) induced cytopathogenicity in MT-4 cells; format: functional, organism-based; settings: Human immunodeficiency virus 2, MT4
[4] = tested on: Human alphaherpesvirus 2; experiment: Inhibitory activity against herpes simplex virus type 2 (HSV-2) G strain; format: functional, organism-based; outline: as §1
[5] = tested on: Human alphaherpesvirus 1; experiment: Inhibitory activity against herpes simplex virus type 1 (HSV-1) KOS strain; format: functional, organism-based; outline: as §1
[6] = tested on: Human alphaherpesvirus 1; experiment: Inhibition of herpes simplex virus type 1 (HSV-1) F strain; format: functional, organism-based; outline: as §1
[7] = tested on: Human alphaherpesvirus 1; experiment: Inhibitory activity against herpes simplex virus type 1 (HSV-1) McIntyre strain; format: functional, organism-based; outline: as §1
[8] = tested on: Cytomegalovirus; experiment: Inhibitory activity against cytomegalovirus (CMV) AD 169 strain; format: functional, organism-based; settings: Human betaherpesvirus 5
Outline: (§2)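 HEL cell cultures, grown to confluence, received 100 CCID50 of virus. After 1 h adsorption, the inoculum was removed and the cultures were incubated with serial concentrations of compound (400, 200, 100, ... μg/mL).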

[9] = tested on: Vaccinia virus; experiment: Inhibitory activity against vaccinia virus (VV); format: functional, organism-based; settings: Orthopoxvirus vaccinia
Outline: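 Confluent E6SM cell cultures were inoculated with 100 CCID50 of virus and left for 1 h adsorption, then residual virus was removed. Cultures were incubated with test compound at serial concentrations (400, 200, 100, ... μg/mL). Virus-induced cytopathicity was scored once it reached completion in untreated infected control cultures.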

[10] = tested on: Cytomegalovirus; experiment: Inhibitory activity against cytomegalovirus (CMV) Davis strain; format: functional, organism-based; settings: Human betaherpesvirus 5; outline: as §2
[11] = Inhibitory activity against herpes simplex virus type 2 (HSV-2) 196 strain; format: functional; outline: as §1
[12] = tested on: Human immunodeficiency virus 1; experiment: Inhibitory activity of compound against human immunodeficiency virus type 1 (HIV-1) induced cytopathogenicity in MT-4 cells; format: functional, organism-based; settings: Human immunodeficiency virus 1, MT4
Outline: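 Human MT-4 cells (~4 × 10⁵ cells/mL) were infected with 100 CCID50 of HIV-1 (IIIB)/mL and seeded into wells containing compound dilutions. After 5 days at 37 °C, viable cells were counted by trypan blue exclusion in a blood cell counting chamber.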

[13] = tested on: Human immunodeficiency virus 1; experiment: Inhibition of human immunodeficiency virus type 1 (HIV-1) induced cytopathogenicity in CEM cells; format: functional, organism-based; settings: Human immunodeficiency virus 1, CCRF-CEM
Outline: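 CEM cells (~3 × 10⁵ cells/mL) were infected with 100 CCID50 of HIV-1 (IIIB)/mL and plated with dilutions of compound. After 4 days at 37 °C, giant cell formation was assessed microscopically.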

[14] = tested on: Human immunodeficiency virus 2; experiment: Inhibition of human immunodeficiency virus type 2 (HIV-2) induced cytopathogenicity in CEM cells; format: functional, organism-based; settings: Human immunodeficiency virus 2, CCRF-CEM

| SMILES | EC50 [1] | EC50 [2] | EC50 [3] | EC50 [4] | EC50 [5] | EC50 [6] | EC50 [7] | EC50 [8] | EC50 [9] | EC50 [10] | EC50 [11] | EC50 [12] | EC50 [13] | EC50 [14] |
| --- | --- | --- | --- | --- | --- | --- | --- | --- | --- | --- | --- | --- | --- | --- |
| Nc1cc2c(ncn2CCOCP(=O)(O)O)c(O)n1 | 2.9 µg/mL (≈ 10.1 µM) | 7 µg/mL (≈ 24.3 µM) | > 20 µg/mL | 12 µg/mL (≈ 41.6 µM) | 4.5 µg/mL (≈ 15.6 µM) | 7 µg/mL (≈ 24.3 µM) | 4 µg/mL (≈ 13.9 µM) | 2 µg/mL (≈ 6.94 µM) | 150 µg/mL (≈ 520 µM) | 1.5 µg/mL (≈ 5.2 µM) | 7 µg/mL (≈ 24.3 µM) | > 20 µg/mL | – | – |
| CC(C)OP(=O)(COCCn1cnc2c(N)nc(N)nc21)OC(C)C | – | 240 µg/mL (≈ 645 µM) | – | > 400 µg/mL | 240 µg/mL (≈ 645 µM) | 240 µg/mL (≈ 645 µM) | 89 µg/mL (≈ 239 µM) | 2 µg/mL (≈ 5.37 µM) | – | 2 µg/mL (≈ 5.37 µM) | 240 µg/mL (≈ 645 µM) | > 100 µg/mL | > 100 µg/mL | – |
| NC1=NC2N=CC=NC2C(=O)N1CCOCP(=O)(O)O (stereo unspecified) | 26.5 µg/mL (≈ 87.4 µM) | 70 µg/mL (≈ 231 µM) | – | 70 µg/mL (≈ 231 µM) | 70 µg/mL (≈ 231 µM) | 150 µg/mL (≈ 495 µM) | 150 µg/mL (≈ 495 µM) | > 50 µg/mL | 200 µg/mL (≈ 660 µM) | > 50 µg/mL | 150 µg/mL (≈ 495 µM) | – | > 100 µg/mL | > 100 µg/mL |
| Nc1nc(S)c2c(ncn2CCOCP(=O)(O)O)n1 | 31 µg/mL (≈ 102 µM) | – | > 100 µg/mL | > 100 µg/mL | > 100 µg/mL | – | – | > 50 µg/mL | > 100 µg/mL | > 50 µg/mL | – | > 100 µg/mL | > 100 µg/mL | > 100 µg/mL |
| Nc1nnc(N)c2c1ncn2CCOCP(=O)(O)O | 124 µg/mL (≈ 430 µM) | > 200 µg/mL | – | > 200 µg/mL | > 200 µg/mL | > 200 µg/mL | > 200 µg/mL | > 50 µg/mL | > 200 µg/mL | > 50 µg/mL | > 200 µg/mL | – | > 100 µg/mL | > 100 µg/mL |
| O=P(O)(O)COCCn1cnc2c(S)ncnc21 | > 200 µg/mL | > 400 µg/mL | – | > 400 µg/mL | > 400 µg/mL | > 400 µg/mL | > 400 µg/mL | 25 µg/mL (≈ 86.1 µM) | > 400 µg/mL | 20 µg/mL (≈ 68.9 µM) | > 400 µg/mL | – | > 100 µg/mL | > 100 µg/mL |
| CCOP(=O)(O)COCCn1cnc2c(O)nc(N)nc21 | 0.24 µg/mL (≈ 0.757 µM) | 2 µg/mL (≈ 6.3 µM) | – | 0.7 µg/mL (≈ 2.21 µM) | 2 µg/mL (≈ 6.3 µM) | 2 µg/mL (≈ 6.3 µM) | 2 µg/mL (≈ 6.3 µM) | 0.15 µg/mL (≈ 0.473 µM) | 20 µg/mL (≈ 63 µM) | 0.15 µg/mL (≈ 0.473 µM) | 2 µg/mL (≈ 6.3 µM) | 2.6 µg/mL (≈ 8.2 µM) | – | – |
| Nc1nc(N)c2nc(Br)n(CCOCP(=O)(O)O)c2n1 | 2.43 µg/mL (≈ 6.62 µM) | 20 µg/mL (≈ 54.5 µM) | – | 20 µg/mL (≈ 54.5 µM) | 20 µg/mL (≈ 54.5 µM) | 7 µg/mL (≈ 19.1 µM) | 20 µg/mL (≈ 54.5 µM) | 8 µg/mL (≈ 21.8 µM) | 300 µg/mL (≈ 817 µM) | 12 µg/mL (≈ 32.7 µM) | 70 µg/mL (≈ 191 µM) | – | > 100 µg/mL | > 100 µg/mL |
| Nc1nc2c(ncn2CCOCP(=O)(O)O)c(=O)[nH]1 [GS-438] | 0.0006 µg/mL (≈ 0.00207 µM) | – | > 0.2 µg/mL | – | – | – | – | – | – | – | – | > 0.2 µg/mL | – | 0.03 µg/mL (≈ 0.104 µM) |
| Nc1nc(N)c2ncn(CCOCP(=O)(O)O)c2n1 [PMEDAP] | 0.6 µg/mL (≈ 2.08 µM) | 0.07 µg/mL (≈ 0.243 µM) | – | 0.2 µg/mL (≈ 0.694 µM) | 2 µg/mL (≈ 6.94 µM) | 2 µg/mL (≈ 6.94 µM) | 2 µg/mL (≈ 6.94 µM) | 10 µg/mL (≈ 34.7 µM) | 20 µg/mL (≈ 69.4 µM) | 10 µg/mL (≈ 34.7 µM) | 0.07 µg/mL (≈ 0.243 µM) | 2.67 µg/mL (≈ 9.26 µM) | – | – |
| Nc1nc(=O)n(CCOCP(=O)(O)O)cc1Br | 19.2 µg/mL (≈ 58.5 µM) | 70 µg/mL (≈ 213 µM) | – | 150 µg/mL (≈ 457 µM) | 20 µg/mL (≈ 61 µM) | 40 µg/mL (≈ 122 µM) | 70 µg/mL (≈ 213 µM) | 30 µg/mL (≈ 91.4 µM) | > 400 µg/mL | 33 µg/mL (≈ 101 µM) | 100 µg/mL (≈ 305 µM) | – | > 100 µg/mL | > 100 µg/mL |
| CC(C)OP(=O)(COCCn1c(Br)nc2c(N)nc(N)nc21)OC(C)C | > 40 µg/mL | 300 µg/mL (≈ 665 µM) | – | > 400 µg/mL | > 400 µg/mL | > 400 µg/mL | > 400 µg/mL | 25 µg/mL (≈ 55.4 µM) | > 400 µg/mL | 20 µg/mL (≈ 44.3 µM) | > 400 µg/mL | – | > 100 µg/mL | > 100 µg/mL |
| CC(C)CCCCCOP(=O)(O)COCCn1cnc2c(O)nc(N)nc21 | – | 240 µg/mL (≈ 598 µM) | > 100 µg/mL | 240 µg/mL (≈ 598 µM) | 240 µg/mL (≈ 598 µM) | 240 µg/mL (≈ 598 µM) | 240 µg/mL (≈ 598 µM) | > 50 µg/mL | – | > 50 µg/mL | 240 µg/mL (≈ 598 µM) | > 100 µg/mL | – | – |
| Nc1cc2c(ncn2CCOCP(=O)(O)O)c(N)n1 | 144 µg/mL (≈ 501 µM) | 70 µg/mL (≈ 244 µM) | 78.5 µg/mL (≈ 273 µM) | 70 µg/mL (≈ 244 µM) | 150 µg/mL (≈ 522 µM) | 70 µg/mL (≈ 244 µM) | 100 µg/mL (≈ 348 µM) | > 50 µg/mL | 150 µg/mL (≈ 522 µM) | > 50 µg/mL | 100 µg/mL (≈ 348 µM) | 51 µg/mL (≈ 178 µM) | 30 µg/mL (≈ 104 µM) | 16 µg/mL (≈ 55.7 µM) |
| Nc1cc(N)c2ncn(CCOCP(=O)(O)O)c2n1 | 142 µg/mL (≈ 494 µM) | 300 µg/mL (≈ 1040 µM) | – | 300 µg/mL (≈ 1040 µM) | 300 µg/mL (≈ 1040 µM) | > 400 µg/mL | > 400 µg/mL | > 50 µg/mL | > 400 µg/mL | > 50 µg/mL | > 400 µg/mL | – | > 100 µg/mL | > 100 µg/mL |
